{"source": "ChEMBL document CHEMBL1123041", "about": "“Synthesis of new bis(aminoethanethiol) (BAT) derivatives: possible ligands for 99mTc brain imaging agents” (J Med Chem, 1985)", "key": {"[1]": {"test_system": "Rattus norvegicus", "test": "Biodistribution in Sprague-Dawley rat skin 2 minutes after intravenous administration, [99mTc]/[125I]IAP ratio)", "format": "ADME, organism-based, Zone of skin", "settings": "in vivo", "how_it_was_run": "(§1)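 99mTc complex and [125I]iodoantipyrine were co-injected iv into rats. Rats were killed by cardiectomy at 2 or 15 min, and organs were excised, weighed and gamma-counted in two channels with spillover correction. The ratio is 99mTc percent dose divided by 125I percent dose in the same organ, averaged over three rats. Radiochemical purity of the complexes was >95% by reversed-phase HPLC.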"}, "[2]": {"test_system": "Rattus norvegicus", "test": "Biodistribution in Sprague-Dawley rat small intestine 15 minutes after intravenous administration, [99mTc]/[125I]IAP ratio)", "format": "ADME, organism-based", "settings": "in vivo, 0.25 h", "how_it_was_run": "as §1"}, "[3]": {"test_system": "Rattus norvegicus", "test": "Biodistribution in Sprague-Dawley rat small intestine 2 minutes after intravenous administration, [99mTc]/[125I]IAP ratio)", "format": "ADME, organism-based", "settings": "in vivo", "how_it_was_run": "as §1"}, "[4]": {"test_system": "Rattus norvegicus", "test": "Biodistribution in Sprague-Dawley rat spleen 15 minutes after intravenous administration, [99mTc]/[125I]IAP ratio)", "format": "ADME, organism-based", "settings": "in vivo, 0.25 h", "how_it_was_run": "as §1"}, "[5]": {"test_system": "Rattus norvegicus", "test": "Biodistribution in Sprague-Dawley rat spleen 2 minutes after intravenous administration, [99mTc]/[125I]IAP ratio)", "format": "ADME, organism-based", "settings": "in vivo", "how_it_was_run": "as §1"}, "[6]": {"test_system": "Rattus norvegicus", "test": "Biodistribution in Sprague-Dawley rat stomach 2 minutes after intravenous administration, [99mTc]/[125I]IAP ratio)", "format": "ADME, organism-based", "settings": "in vivo", "how_it_was_run": "as §1"}, "[7]": {"test_system": "Rattus norvegicus", "test": "Biodistribution in Sprague-Dawley rat thyroid 2 minutes after intravenous administration, [99mTc]/[125I]IAP ratio)", "format": "ADME, organism-based, Thyroid gland", "settings": "in vivo", "how_it_was_run": "as §1"}, "[8]": {"test_system": "Rattus norvegicus", "test": "Biodistribution in Sprague-Dawley rats heart 15 minutes after intravenous administration, [99mTc]/[125I]IAP ratio)", "format": "ADME, organism-based", "settings": "in vivo, 0.25 h", "how_it_was_run": "as §1"}, "[9]": {"test_system": "Rattus norvegicus", "test": "Biodistribution in Sprague-Dawley rat blood 15 minutes after intravenous administration, [99mTc]/[125I]IAP ratio)", "format": "ADME, organism-based", "settings": "in vivo, 0.25 h", "how_it_was_run": "as §1"}, "[10]": {"test_system": "Rattus norvegicus", "test": "Biodistribution in Sprague-Dawley rat brain 15 minutes after intravenous administration, [99mTc]/[125I]IAP ratio)", "format": "ADME, organism-based", "settings": "in vivo, 0.25 h", "how_it_was_run": "as §1"}, "[11]": {"test_system": "Rattus norvegicus", "test": "Biodistribution in Sprague-Dawley rat brain 2 minutes after intravenous administration, [99mTc]/[125I]IAP ratio)", "format": "ADME, organism-based", "settings": "in vivo", "how_it_was_run": "as §1"}, "[12]": {"test_system": "Rattus norvegicus", "test": "Biodistribution in Sprague-Dawley rat heart 2 minutes after intravenous administration, [99mTc]/[125I]IAP ratio)", "format": "ADME, organism-based", "settings": "in vivo", "how_it_was_run": "as §1"}, "[13]": {"test_system": "Rattus norvegicus", "test": "Biodistribution in Sprague-Dawley rat stomach 15 minutes after intravenous administration, [99mTc]/[125I]IAP ratio)", "format": "ADME, organism-based", "settings": "in vivo, 0.25 h", "how_it_was_run": "as §1"}, "[14]": {"test_system": "Rattus norvegicus", "test": "Biodistribution in Sprague-Dawley rat kidneys(2) 15 minutes after intravenous administration, [99mTc]/[125I]IAP ratio)", "format": "ADME, organism-based, Kidney", "settings": "in vivo, 0.25 h", "how_it_was_run": "as §1"}, "[15]": {"test_system": "Rattus norvegicus", "test": "Biodistribution in Sprague-Dawley rat kidneys(2) 2 minutes after intravenous administration, [99mTc]/[125I]IAP ratio)", "format": "ADME, organism-based, Kidney", "settings": "in vivo", "how_it_was_run": "as §1"}, "[16]": {"test_system": "Rattus norvegicus", "test": "Biodistribution in Sprague-Dawley rat liver 15 minutes after intravenous administration, [99mTc]/[125I]IAP ratio)", "format": "ADME, organism-based", "settings": "in vivo, 0.25 h", "how_it_was_run": "as §1"}, "[17]": {"test_system": "Rattus norvegicus", "test": "Biodistribution in Sprague-Dawley rat liver 2 minutes after intravenous administration, [99mTc]/[125I]IAP ratio)", "format": "ADME, organism-based", "settings": "in vivo", "how_it_was_run": "as §1"}, "[18]": {"test_system": "Rattus norvegicus", "test": "Biodistribution in Sprague-Dawley rat lungs(2) 15 minutes after intravenous administration, [99mTc]/[125I]IAP ratio)", "format": "ADME, organism-based, Lung", "settings": "in vivo, 0.25 h", "how_it_was_run": "as §1"}, "[19]": {"test_system": "Rattus norvegicus", "test": "Biodistribution in Sprague-Dawley rat lungs(2) 2 minutes after intravenous administration, [99mTc]/[125I]IAP ratio)", "format": "ADME, organism-based, Lung", "settings": "in vivo", "how_it_was_run": "as §1"}, "[20]": {"test_system": "Rattus norvegicus", "test": "Biodistribution in Sprague-Dawley rat muscle 15 minutes after intravenous administration, [99mTc]/[125I]IAP ratio)", "format": "ADME, organism-based, Muscle tissue", "settings": "in vivo, 0.25 h", "how_it_was_run": "as §1"}, "[21]": {"test_system": "Rattus norvegicus", "test": "Biodistribution in Sprague-Dawley rat muscle 2 minutes after intravenous administration, [99mTc]/[125I]IAP ratio)", "format": "ADME, organism-based, Muscle tissue", "settings": "in vivo", "how_it_was_run": "as §1"}, "[22]": {"test_system": "Rattus norvegicus", "test": "Biodistribution in Sprague-Dawley rat skin 15 minutes after intravenous administration, [99mTc]/[125I]IAP ratio)", "format": "ADME, organism-based, Zone of skin", "settings": "in vivo, 0.25 h", "how_it_was_run": "as §1"}, "[23]": {"test": "Partition coefficient was determined atpH 7.0.", "format": "ADME", "settings": "octanol/water, pH 7", "how_it_was_run": "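99mTc-labelled BAT complex shaken with 3 g each of 1-octanol and 0.1 M phosphate buffer (pH 7.0), vortexed 3 min at room temperature, centrifuged 5 min. Two 0.5 g samples per layer counted in a well counter; PC = cpm/g octanol over cpm/g buffer. Octanol layer repartitioned until values were consistent; usually repeated three times.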"}, "[24]": {"species": "Homo sapiens", "test": "The human serum protein binding activity was determined", "format": "functional", "how_it_was_run": "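Equilibrium dialysis: 0.4 mL pooled human serum against 0.4 mL 0.15 M phosphate buffer pH 7.4 containing 99mTc complex (~0.025 μCi), rotated 18 h at 37 °C. Both sides weighed and counted; percent free = buffer/serum radioactivity concentration ratio × 100. Membrane counted afterwards to check membrane binding.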"}, "[25]": {"test_system": "Rattus norvegicus", "test": "Biodistribution in Sprague-Dawley rat blood 2 minutes after intravenous administration, [99mTc]/[125I]IAP ratio)", "format": "ADME, organism-based", "settings": "in vivo", "how_it_was_run": "as §1"}, "[26]": {"test_system": "Rattus norvegicus", "test": "Biodistribution in Sprague-Dawley rat thyroid 15 minutes after intravenous administration, [99mTc]/[125I]IAP ratio)", "format": "ADME, organism-based, Thyroid gland", "settings": "in vivo, 0.25 h", "how_it_was_run": "as §1"}}, "data": [{"smiles": "CC(C)(S)CNCC(CO)NCC(C)(C)S.Cl.Cl", "note": "(stereo unspecified)", "values": [{"measurement": "Dose", "setting": "[1]", "value": 6.72, "unit": "%"}, {"measurement": "Dose", "setting": "[2]", "value": 19.5, "unit": "%"}, {"measurement": "Dose", "setting": "[3]", "value": 4.46, "unit": "%"}, {"measurement": "Dose", "setting": "[4]", "value": 0.309, "unit": "%"}, {"measurement": "Dose", "setting": "[5]", "value": 0.349, "unit": "%"}, {"measurement": "Dose", "setting": "[6]", "value": 1.12, "unit": "%"}, {"measurement": "Dose", "setting": "[7]", "value": 0.088, "unit": "%"}, {"measurement": "Dose", "setting": "[8]", "value": 0.3, "unit": "%"}, {"measurement": "Dose", "setting": "[9]", "value": 9.14, "unit": "%"}, {"measurement": "Dose", "setting": "[10]", "value": 0.15, "unit": "%"}, {"measurement": "Dose", "setting": "[11]", "value": 0.24, "unit": "%"}, {"measurement": "Dose", "setting": "[12]", "value": 0.887, "unit": "%"}, {"measurement": "Dose", "setting": "[13]", "value": 0.85, "unit": "%"}, {"measurement": "Dose", "setting": "[14]", "value": 2.39, "unit": "%"}, {"measurement": "Dose", "setting": "[15]", "value": 2.21, "unit": "%"}, {"measurement": "Dose", "setting": "[16]", "value": 16.8, "unit": "%"}, {"measurement": "Dose", "setting": "[17]", "value": 16.7, "unit": "%"}, {"measurement": "Dose", "setting": "[18]", "value": 1.31, "unit": "%"}, {"measurement": "Dose", "setting": "[19]", "value": 2.27, "unit": "%"}, {"measurement": "Dose", "setting": "[20]", "value": 14.9, "unit": "%"}, {"measurement": "Dose", "setting": "[21]", "value": 13.4, "unit": "%"}, {"measurement": "Dose", "setting": "[22]", "value": 6.53, "unit": "%"}, {"measurement": "Partition coefficient", "setting": "[23]", "value": 64.5}, {"measurement": "Free", "setting": "[24]", "value": 42.5, "unit": "%"}, {"measurement": "Dose", "setting": "[25]", "value": 18.1, "unit": "%"}, {"measurement": "Dose", "setting": "[26]", "value": 0.053, "unit": "%"}]}]}
